Results from ChEMBL document CHEMBL4038266, “Griseofulvin Derivative and Indole Alkaloids from Penicillium griseofulvum CPCC 400528” (J Nat Prod, 2017).

Columns and labels:
[1] = tested on: Escherichia coli; test: Antibacterial activity against Escherichia coli after 18 hrs by broth microdilution method; type: functional
Outline: (§1)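 Broth microdilution per CLSI, using ATCC standard strains. Final compound concentrations ran from 0.125 to 256 μg/mL. Plates were incubated at 37 °C for 18 h. MIC was taken as the lowest concentration preventing visible bacterial growth. Levofloxacin served as the positive control.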

[2] = tested on: Human immunodeficiency virus 1; test: Antiviral activity against VSV pseudotyped HIV1 infected in SupT1 cells after 48 hrs by luciferase reporter gene assay; type: functional, cell-based; details: Human immunodeficiency virus 1, SUP-T1, 48 h
Outline: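 VSV-G pseudotyped HIV-1 produced by cotransfecting 293T cells (2 × 10^5/mL) with 0.6 μg pNL-Luc-E and 0.4 μg pHIT/G. Supernatant harvested after 48 h, 0.45 μm filtered, and capsid quantified by p24 antigen-capture ELISA. SupT1 cells infected at MOI 1 with or without compound, 37 °C, 48 h. Inhibition read by firefly luciferase. Efavirenz positive control.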

[3] = tested on: Staphylococcus aureus; test: Antibacterial activity against Staphylococcus aureus after 18 hrs by broth microdilution method; type: functional; outline: as §1

Compound	MIC [1]	IC50 [2]	MIC [3]
COc1cc(O)c2c(=O)c3c(C)cc(O)cc3oc2c1	> 64 µg/mL	79.4 µM	> 64 µg/mL
COC1=CC(=O)C[C@@H](C)[C@]12Oc1c(Cl)c(OC)cc(OC)c1C2=O [GRISEOFULVIN]	> 64 µg/mL	87.1 µM	> 64 µg/mL
Cc1cc(=O)n2c(n1)-c1c(cc3cccc4c3c1C(=O)N4)C2(C)C	> 64 µg/mL	20.5 µM	> 64 µg/mL
CN1C(=O)c2c3c(cc4cccc1c24)C(C)(C)NC3=O	> 64 µg/mL	12.6 µM	> 64 µg/mL
COc1ccc2c3c1C(=O)CC(C)(C)N3C(=O)[C@]21C[C@]2([N+](=O)[O-])CN3CCC[C@H]3C[C@@H]2C1(C)C	> 64 µg/mL	57.7 µM	> 64 µg/mL
COc1cc(OC)c2c(c1Cl)O[C@@]1(C(=O)C=C(NCCC(C)C)C[C@H]1C)C2=O	> 64 µg/mL	33.2 µM	> 64 µg/mL
Cc1cc(=O)n2c(n1)-c1c(cc3cccc4c3c1C(=O)N4C)C2(C)C	> 64 µg/mL	77.9 µM	> 64 µg/mL
CC(=O)[C@@]1(O)C(=O)N2C(C)(C)[C@@H]3Cc4cccc5c4[C@@]4(O[C@@]1(O)[C@@]2(O)[C@H]34)C(=O)N5	> 64 µg/mL	70.1 µM	> 64 µg/mL
COC1=CC(=O)C[C@@H](C)[C@]12Oc1cc(OC)cc(OC)c1C2=O	> 64 µg/mL	89.7 µM	> 64 µg/mL
